We go through seven compounds from ChEMBL document CHEMBL1154492, “Synthesis and activity of fibrillogenesis peptide inhibitors related to the 17-21 beta-amyloid sequence” (Eur J Med Chem, 2009).

Activity calls are given as the source filed them. No cut-off for these calls is given here. Residues, ends and D or L forms follow the SMILES beside them.

Data set [1] is described as follows: Chemical stability assessed as compound remaining after proteolytic cleavage after 2 hrs in presence of chymotrypsin. Format: physicochemical. The following applies: read-out: Stability. Put shortly: (§1)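 Each peptide at 0.76 mg/mL was incubated in PBS with 0.1 mg/mL chymotrypsin. Intact-peptide peak area was compared with an equivalent sample incubated in PBS alone.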

Data set [2] is described as follows: Chemical stability assessed as compound remaining after proteolytic cleavage after 20 hrs in presence of chymotrypsin. The note with it: read-out: Stability. In kind it is physicochemical. Put shortly: as §1
Data set [3] in a line: Inhibition of amyloid beta (1 to 40) fibril formation by thioflavin T fluorescent dye assay. The gist of the method: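 Aβ1-40 fractions were dissolved in 30 mM Tris/HCl pH 7.4 at 20 °C, with or without a 10-fold molar excess of inhibitor. Aliquots taken at 0.5, 1.5, 6, 8, 15 and 24 h went into ThT in 50 mM Tris/HCl pH 8.0. Fluorescence was read at 485 nm (excitation 450 nm) at 20 °C. Percent inhibition is relative to the parent pentapeptide. Three experiments, each sample in triplicate.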

The nature of data set [4]: Inhibition of amyloid beta (1 to 40) aggregation assessed as inhibition of protofbril formation. The gist of the method:
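Lyophilised Aβ1-40 was incubated in 30 mM Tris/HCl pH 7.4 at 20 °C, with or without a 10-fold molar excess of inhibitor. Aliquots taken at 30 min and 24 h were frozen, lyophilised, gold sputter-coated and imaged by scanning electron microscopy for protofibrils.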

For the compound `CC(=O)N[C@@H](CC(C)C)C(=O)N1CCC[C@H]1CS(=O)(=O)N[C@@H](Cc1ccccc1)C(=O)N[C@@H](Cc1ccccc1)C(=O)N[C@@H](CC(=O)O)C(N)=O`, the remaining at 2 h in data set [1] came to 35%. Further, in data set [2], the remaining at 20 h turned out to be 15%.
As to `CC(C)C[C@H](NS(=O)(=O)CCN(C)C)C(=O)N1CCC[C@H]1C(=O)N[C@@H](Cc1ccccc1)C(=O)N[C@@H](Cc1ccccc1)C(=O)N[C@@H](CC(=O)O)C(N)=O` (HELM PEPTIDE1{[CN(C)CCS(=O)(=O)[*:2]].L.P.F.F.D.[am]}$$$$V2.0), in data set [1], the remaining at 2 h is 70%. The result in data set [3] and in data set [4] was Active. Besides, the remaining at 20 h in data set [2] turned out to be 55%.
Regarding `CC(=O)N[C@@H](CC(C)C)C(=O)N1CCC[C@H]1CC(=O)N[C@@H](Cc1ccccc1)C(=O)N[C@@H](Cc1ccccc1)C(=O)N[C@@H](CC(=O)O)C(N)=O` (HELM PEPTIDE1{[ac].L.[O=C(C[C@@H]1CCCN1[*:1])[*:2]].F.F.D.[am]}$$$$V2.0), the remaining at 2 h in data set [1] came to 35%. Moreover, the remaining at 20 h in data set [2] is 15%.
`CC(=O)N[C@@H](CC(C)C)C(=O)N1CC[C@H]1C(=O)N[C@@H](Cc1ccccc1)C(=O)N[C@@H](Cc1ccccc1)C(=O)N[C@@H](CC(=O)O)C(N)=O` (HELM PEPTIDE1{[ac].L.[O=C([C@@H]1CCN1[*:1])[*:2]].F.F.D.[am]}$$$$V2.0): in data set [1], the remaining at 2 h stood at 35%. Further, the result in data set [3] was Active. In data set [2], the remaining at 20 h came to 15%.
For the compound `CC(=O)N[C@@H](CC(C)C)C(=O)N1C[C@@H](c2ccccc2)[C@@H]1C(=O)N[C@@H](Cc1ccccc1)C(=O)N[C@@H](Cc1ccccc1)C(=O)N[C@@H](CC(=O)O)C(N)=O` (HELM PEPTIDE1{[ac].L.[O=C([C@H]1[C@H](c2ccccc2)CN1[*:1])[*:2]].F.F.D.[am]}$$$$V2.0), the remaining at 2 h in data set [1] is 35%. Moreover, the remaining at 20 h in data set [2] was 15%.
In the case of Ac-LPFFD-NH2, the remaining at 2 h in data set [1] came out at 12%.
On to Ac-LPFFDLPFFD-NH2, for which the remaining at 2 h in data set [1] was 22%. Further, the result in data set [3] was Active.
